Results taken from ChEMBL document CHEMBL1132160, “Structure-antiviral activity relationship in the series of pyrimidine and purine N-[2-(2-phosphonomethoxy)ethyl] nucleotide analogues. 1. Derivatives substituted at the carbon atoms of the base” (J Med Chem, 1999).
≈ marks a conversion by molar mass, not a printed value.

What was measured:
[1] = Inhibitory activity against murine sarcoma virus induced transformation of murine C3H/3T3 embryo fibroblasts; type: functional, Mus musculus
Procedure, shortened: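 Murine C3H/3T3 embryo fibroblasts were seeded at 5 × 10⁵ cells/mL. After 24 h they were infected with 80 focus-forming units of MSV for 90–120 min at 37 °C. The medium was then replaced with fresh medium containing various compound concentrations, and transformation was examined microscopically after 6 days.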

Human alphaherpesvirus 1 [2] = assay: Inhibitory activity against herpes simplex virus type 1 (HSV-1) F strain; type: functional, organism-based
Procedure, shortened: (§1)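 Confluent E6SM cell cultures were inoculated with 100 CCID50 of virus and allowed 1 h for adsorption. Residual virus was then removed, and the cells were incubated with test compound at 400, 200, 100, ... μg/mL. Viral cytopathicity was scored once it reached completion in untreated infected controls.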

Human alphaherpesvirus 1 [3] = assay: Inhibitory activity against herpes simplex virus type 1 (HSV-1) KOS strain.; type: functional, organism-based; procedure, shortened: as §1
Human alphaherpesvirus 1 [4] = assay: Iactivity against herpes simplex virus type 1 (HSV-1) McIntyre strain.; type: functional, organism-based; procedure, shortened: as §1
E6SM [5] = assay: Compound was evaluated for inhibitory activity against herpes simplex virus type 1 thymidine kinase (HSV-1 TK-) B2006 strain; NA=not active; type: functional, cell-based, Homo sapiens; procedure, shortened: as §1
Human alphaherpesvirus 2 [6] = assay: Inhibitory activity against herpes simplex virus type 2 (HSV-2) 196 strain.; type: functional, organism-based; procedure, shortened: as §1
Human alphaherpesvirus 2 [7] = assay: Inhibitory activity against herpes simplex virus type 2 (HSV-2) G strain.; type: functional, organism-based; procedure, shortened: as §1
E6SM [8] = assay: Inhibitory activity against herpes simplex virus type 2 (HSV-2) Lyons strain.; type: functional, cell-based, Homo sapiens; procedure, shortened: as §1
Vaccinia virus [9] = assay: Inhibitory activity against vaccinia virus (VV).; type: functional, organism-based, Orthopoxvirus vaccinia
Procedure, shortened: (§2)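 Confluent E6SM cell cultures were inoculated with 100 CCID50 of virus and left for 1 h adsorption, then residual virus was removed. Cultures were incubated with test compound at serial concentrations (400, 200, 100, ... μg/mL). Virus-induced cytopathicity was scored once it reached completion in untreated infected control cultures.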

HEL [10] = assay: Compound was evaluated for inhibitory activity against cytomegalovirus (CMV) AD 169 strain; NA=not active; type: functional, cell-based, Homo sapiens
Procedure, shortened: (§3)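 HEL cell cultures, grown to confluence, received 100 CCID50 of virus. After 1 h adsorption, the inoculum was removed and the cultures were incubated with serial concentrations of compound (400, 200, 100, ... μg/mL).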

HEL [11] = assay: Compound was evaluated for inhibitory activity against varicella zoster virus thymidine kinase (VZV TK+) OKA strain; NA=Not Active; type: functional, cell-based, Homo sapiens; procedure, shortened: as §3
HEL [12] = assay: Compound was evaluated for inhibitory activity against varicella zoster virus thymidine kinase (VZV TK+) YS strain; NA=not active; type: functional, cell-based, Homo sapiens; procedure, shortened: as §3
[13] = system: Human immunodeficiency virus 1; assay: Inhibitory activity of compound against human immunodeficiency virus type 1 (HIV-1) induced cytopathogenicity in MT-4 cells; type: functional, organism-based; settings: Human immunodeficiency virus 1, MT4
Procedure, shortened: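 Human MT-4 cells (~4 × 10⁵ cells/mL) were infected with 100 CCID50 of HIV-1 (IIIB)/mL and seeded into wells containing compound dilutions. After 5 days at 37 °C, viable cells were counted by trypan blue exclusion in a blood cell counting chamber.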

[14] = system: Human immunodeficiency virus 2; assay: Inhibitory activity against human immunodeficiency virus type 2 (HIV-2) induced cytopathogenicity in MT-4 cells; type: functional, organism-based; settings: Human immunodeficiency virus 2, MT4
HEL [15] = assay: Compound was evaluated for inhibitory activity against varicella zoster virus thymidine kinase (VZV TK-) 07/1 strain; NA=not active; type: functional, cell-based, Homo sapiens
Human alphaherpesvirus 1 [16] = assay: Inhibitory activity against herpes simplex virus type 1 thymidine kinase (HSV-1 TK-) VMW 1837 strain.
[17] = system: Human immunodeficiency virus 1; assay: Inhibition of human immunodeficiency virus type 1 (HIV-1) induced cytopathogenicity in CEM cells; type: functional, organism-based; settings: Human immunodeficiency virus 1, CCRF-CEM
Procedure, shortened: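 CEM cells (~3 × 10⁵ cells/mL) were infected with 100 CCID50 of HIV-1 (IIIB)/mL and plated with dilutions of compound. After 4 days at 37 °C, giant cell formation was assessed microscopically.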

[18] = system: Human immunodeficiency virus 2; assay: Inhibition of human immunodeficiency virus type 2 (HIV-2) induced cytopathogenicity in CEM cells; type: functional, organism-based; settings: Human immunodeficiency virus 2, CCRF-CEM
Human alphaherpesvirus 1 [19] = assay: Inhibition of herpes simplex virus type 1 (HSV-1) F strain; type: functional, organism-based; procedure, shortened: as §1
Human alphaherpesvirus 1 [20] = assay: Inhibitory activity against herpes simplex virus type 1 (HSV-1) McIntyre strain; type: functional, organism-based; procedure, shortened: as §1
[21] = Inhibitory activity against herpes simplex virus type 2 (HSV-2) 196 strain; type: functional; procedure, shortened: as §1
Human alphaherpesvirus 2 [22] = assay: Inhibitory activity against herpes simplex virus type 2 (HSV-2) Lyons strain; type: functional, organism-based; procedure, shortened: as §1
HEL [23] = assay: Compound was evaluated for inhibitory activity against cytomegalovirus (CMV) Davis strain; NA=Not Active; type: functional, cell-based, Homo sapiens; procedure, shortened: as §3
Human alphaherpesvirus 2 [24] = assay: Inhibitory activity against herpes simplex virus type 2 (HSV-2) G strain; type: functional, organism-based; procedure, shortened: as §1
Cytomegalovirus [25] = assay: Inhibitory activity against cytomegalovirus (CMV) AD 169 strain; type: functional, organism-based; settings: Human betaherpesvirus 5; procedure, shortened: as §3
Cytomegalovirus [26] = assay: Inhibitory activity against cytomegalovirus (CMV) Davis strain; type: functional, organism-based; settings: Human betaherpesvirus 5; procedure, shortened: as §3
Human alphaherpesvirus 1 [27] = assay: Inhibitory activity against herpes simplex virus type 1 (HSV-1) KOS strain; type: functional, organism-based; procedure, shortened: as §1
Vaccinia virus [28] = assay: Inhibitory activity against vaccinia virus (VV); type: functional, organism-based; settings: Orthopoxvirus vaccinia; procedure, shortened: as §2

Compound	EC50 [1]	EC50 (Human alphaherpesvirus 1 [2])	EC50 (Human alphaherpesvirus 1 [3])	EC50 (Human alphaherpesvirus 1 [4])	EC50 (E6SM [5])	EC50 (Human alphaherpesvirus 2 [6])	EC50 (Human alphaherpesvirus 2 [7])	EC50 (E6SM [8])	EC50 (Vaccinia virus [9])	EC50 (HEL [10])	EC50 (HEL [11])	EC50 (HEL [12])	EC50 [13]	EC50 [14]	EC50 (HEL [15])	EC50 (Human alphaherpesvirus 1 [16])	EC50 (HEL [23])	EC50 (Cytomegalovirus [25])	EC50 (Cytomegalovirus [26])	also measured
CCOP(=O)(COCCn1cnc2c(N)nc(N)nc21)OCC	> 200 µg/mL	Not Active	Not Active	Not Active	Not Active	Not Active	Not Active	Not Active	Not Active	Not Active	Not Active	Not Active	> 400 µg/mL	> 400 µg/mL	Not Active	Not Active				
CCOP(=O)(O)COCCn1cnc2c(N)ncnc21	120 µg/mL (≈ 398 µM)		Not Active							Not Active							Not Active			EC50 [17]: > 100 µg/mL; EC50 [18]: > 100 µg/mL; EC50 (Human alphaherpesvirus 1 [19]): 150 µg/mL (≈ 498 µM); EC50 (Human alphaherpesvirus 1 [20]): 300 µg/mL (≈ 996 µM); EC50 [21]: 150 µg/mL (≈ 498 µM); EC50 (Human alphaherpesvirus 2 [22]): 150 µg/mL (≈ 498 µM); EC50 (Human alphaherpesvirus 2 [24]): 70 µg/mL (≈ 232 µM)
Cc1ncnc2c1ncn2CCOCP(=O)(O)O	> 200 µg/mL	Not Active	Not Active	Not Active	Not Active	Not Active	Not Active	Not Active	Not Active		Not Active	Not Active	> 400 µg/mL		Not Active	Not Active		100 µg/mL (≈ 367 µM)	200 µg/mL (≈ 735 µM)	
CCOP(=O)(O)COCCn1cnc2c(N)nc(N)nc21	> 200 µg/mL									Not Active			> 100 µg/mL	> 400 µg/mL			Not Active			EC50 (Human alphaherpesvirus 1 [19]): 200 µg/mL (≈ 632 µM); EC50 (Human alphaherpesvirus 1 [27]): 300 µg/mL (≈ 949 µM); EC50 (Human alphaherpesvirus 1 [20]): 300 µg/mL (≈ 949 µM); EC50 [21]: 300 µg/mL (≈ 949 µM); EC50 (Human alphaherpesvirus 2 [22]): 150 µg/mL (≈ 474 µM); EC50 (Vaccinia virus [28]): > 400 µg/mL; EC50 (Human alphaherpesvirus 2 [24]): 70 µg/mL (≈ 221 µM)
Nc1nccc2c1ncn2CCOCP(=O)(O)O	> 100 µg/mL	Not Active	Not Active	Not Active	Not Active	Not Active	Not Active	Not Active	Not Active				> 200 µg/mL			Not Active		70 µg/mL (≈ 257 µM)	400 µg/mL (≈ 1470 µM)	
CSc1ncnc2c1ncn2CCOCP(=O)(O)O	> 200 µg/mL	Not Active	Not Active	Not Active	Not Active	Not Active	Not Active	Not Active	Not Active				> 200 µg/mL	> 400 µg/mL		Not Active		> 400 µg/mL	> 400 µg/mL	
Nc1ncnc2c1nc(Br)n2CCOCP(=O)(O)O	> 200 µg/mL	Not Active	Not Active	Not Active	Not Active	Not Active	Not Active	Not Active	Not Active				> 100 µg/mL	> 100 µg/mL		Not Active		> 50 µg/mL	> 50 µg/mL	EC50 [17]: > 100 µg/mL; EC50 [18]: > 100 µg/mL
CC(C)OP(=O)(COCCn1ccc(O)cc1=O)OC(C)C		Not Active	Not Active	Not Active		Not Active	Not Active	Not Active	Not Active	Not Active	Not Active	Not Active	> 200 µg/mL		Not Active	Not Active	Not Active			
